Assay outcomes as filed in PubChem.
PREPL inh: PREPL enzyme inhibitors, primary screen, biochemical, fluorescence polarization. Prolyl endopeptidase-like (Homo sapiens), Q4J6C6. hit rate 0.68% among 320,000. recombinant PREPL, fluorescence polarization activity-based probe. inhibition, % at 5.96 µM; in the data active = inhibition above about 43%;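 also: 0% = enzyme with DMSO and 100% = wells lacking enzyme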
MT1-MMP act inh: blockers of MT1-MMP proenzyme processing, primary screen, HT1080 RFP-PRO-GFP cells, GFP/RFP fluorescence. Matrix metalloproteinase-14 (Homo sapiens), P50281. GFP/RFP ratio fluorescence, overnight; percent of plate control window, DMSO zero. GFP/RFP ratio change, % at 20 µM. hit rate 0.061% among 360,000. AID 651647, 2012;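 active = GFP/RFP ratio change of at least 30% with cell ATP level not reduced by more than half and red fluorescence within 50% of control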
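Material – HT1080 RFP-PRO-GFP cells · Control set – DMSO wells and RFP-L50D-GFP cells · Incubation – overnight cell settling, then overnight compound exposure, 37 °C, 5% CO2 · Compound dosing – single-point 20 µM compound, 1% DMSO · Read-out – GFP/RFP fluorescence ratio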
SKN-1 inh: suppressors of acrylamide-induced Pgst-4::GFP reporter in worms, primary screen, SKN-1 inhibitor project, whole organism, uHTS, GFP/RFP fluorescence ratio, strain VP596. C. elegans VP596 Pgst-4::GFP/RFP ratio, 24 h. inhibition, % at 21.8 µM. hit rate 0.49% among 360,000. AID 624304, 2012;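 active = interference check ratio from 0.5 to 1.5 plus GFP to RFP signal ratio inhibition reaching or exceeding a fixed threshold, cut at about 30% in these data, passing the limit was not always enough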
iPSC survival up: enhancers of single-cell hiPSC survival, primary screen, ATPlite luminescence; 100% = ROCK inhibitor wells, 0% = DMSO; survival enhancement, % at 20 µM; hit rate 0.044% among 360,000; AID 602274, 2012; in the data active = survival enhancement above about 18%;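 also: cells exposed to compounds for 16 hours before the ATP read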
Tb MetRS inh: T. brucei MetRS inhibitors, primary screen, biochemical, luminescence | methionyl-tRNA synthetase (Trypanosoma brucei brucei) | purified T. brucei MetRS, ATP depletion, Kinase-Glo luminescence | inhibition, % at 11.9 µM | hit rate 0.4% among 360,000 | AID 624268, 2012;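 active = inhibition above a per-plate cutoff of the control wells' mean inhibition plus 3 SD, cut at about 5.5% in these data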;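 also: 0% = DMSO wells median and 100% = median of wells with control inhibitor compound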
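Assay system: T. brucei methionyl-tRNA synthetase, purified | Medium: HEPES buffer with MgCl2, KCl, DTT, spermine, BSA, pyrophosphatase | Compound: 11.9 µM single point | Incubation: 15 min enzyme-compound preincubation, 2 h reaction, 10 min detection, 25 °C | Measured by: Kinase-Glo luciferase luminescence reporting remaining unconsumed ATP | Measure: % inhibition normalized to control-well medians | Replication: Singlicate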
E coli Lon inh: inhibitors of E. coli Lon protease, primary screen, biochemical, fluorescence polarization; inhibition, % at 7.94 µM; hit rate 0.42% among 360,000; P0A9M0; purified E. coli Lon protease; in the data active = inhibition above about 13%, passing the limit was not always enough;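 also: 0% = enzyme with probe and DMSO and 100% = no enzyme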
Target sequence (P0A9M0 whole entry, looked up): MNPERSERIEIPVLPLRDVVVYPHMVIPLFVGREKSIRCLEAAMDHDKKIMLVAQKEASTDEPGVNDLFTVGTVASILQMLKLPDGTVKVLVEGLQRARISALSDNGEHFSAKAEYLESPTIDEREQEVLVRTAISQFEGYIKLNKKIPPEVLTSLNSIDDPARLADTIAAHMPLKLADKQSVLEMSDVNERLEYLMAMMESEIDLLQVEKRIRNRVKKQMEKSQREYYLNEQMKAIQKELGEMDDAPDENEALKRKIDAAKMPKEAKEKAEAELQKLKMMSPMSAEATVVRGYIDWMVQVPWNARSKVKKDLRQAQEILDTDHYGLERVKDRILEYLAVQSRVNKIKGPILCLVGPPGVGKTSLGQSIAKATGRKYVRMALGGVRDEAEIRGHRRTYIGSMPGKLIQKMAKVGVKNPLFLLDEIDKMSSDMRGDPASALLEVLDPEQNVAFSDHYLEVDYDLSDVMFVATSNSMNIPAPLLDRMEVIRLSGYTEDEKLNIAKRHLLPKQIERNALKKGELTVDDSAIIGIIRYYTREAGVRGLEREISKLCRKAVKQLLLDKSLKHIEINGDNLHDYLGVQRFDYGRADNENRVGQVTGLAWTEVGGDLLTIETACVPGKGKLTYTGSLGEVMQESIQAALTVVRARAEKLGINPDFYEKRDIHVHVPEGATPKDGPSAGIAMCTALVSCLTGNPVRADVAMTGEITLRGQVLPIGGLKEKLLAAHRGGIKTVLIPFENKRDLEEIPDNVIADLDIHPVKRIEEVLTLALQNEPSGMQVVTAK
E coli Lon conf: E. coli Lon protease inhibitor retest, confirmation, biochemical, fluorescence polarization; shares compounds with E coli Lon inh; purified E. coli Lon; inhibition, % at 7.94 µM; hit rate 31% among 1,400; AID 602230, 2012; in the data active = inhibition above about 16%;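 also: 0% = enzyme with probe and DMSO and 100% = no enzyme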
Numbers without * were called inactive; x = no result given; + = active, no number; ! = not confirmed by another sample. Most compounds without a hit are left out; they make up all but 1.8% or so of the library.

SMILES	PREPL inh	MT1-MMP act inh	SKN-1 inh	iPSC survival up	Tb MetRS inh	E coli Lon inh	E coli Lon conf
COc1ccc(NS(=O)(=O)c2ccc(Cl)s2)cn1	3	-12	-11	1	-1	19*	35*
CCN1CCN(Cc2ccc(NC(=O)c3ccc(C)c(NC(=O)c4cccc5[nH]ccc45)c3)cc2C(F)(F)F)CC1	8	-8	13	-2	-1	13*!	8
CC/C(=C\C(=O)c1ccncc1)Nc1ccc(O)cc1	42	-6	-18	1	0	26*	-4
O=C(NCCCc1ccccc1)c1ccc(Br)o1	-8	-4	5	15	-1	1	x
CCC(=O)c1c[nH]c(C(=O)NCc2ccccc2OC)c1	0	0	9	0	1	-2	x
Cc1ccc(CNC(=O)c2cc(C3CC3)nc3c2cnn3C(C)C)cc1	19	-3	8	0	0	-2	x
COc1ccc(CN2CCNC(=O)C2CC(=O)N(C)Cc2ccon2)c(OC)c1 (centres undefined)	-1	2	17	-1	-1	0	x
Cc1ccc(OCCNC(=O)c2cc(C3CC3)nc3c2cnn3C(C)C)cc1	16	8	-9	0	0	+	-33
CCOC(=O)c1ccc(NC(=O)C2(c3ccc(Cl)cc3)CCCC2)cc1	-4	-6	-4	12	0	5	x
c1cncc(-c2ccc3ncnc(NCc4ccc5c(c4)OCO5)c3c2)c1	-5	-11	-1	1	1	8	x
C=CCC[C@@H](Cc1ccc(F)cc1)C(=O)OC[C@H]1CCCN1C(=O)[C@@H](CC=C)CC(=O)N[C@H](CO)Cc1ccccc1	36	-2	-12	-1	0	-6	x
Cc1nn(-c2ccccc2)c2c1C(c1ccc(O)c(O)c1)N1C(=N2)C(Nc2ccccc2)=Nc2ccccc21 (centres undefined)	9	3	25	6	0	3	x
COc1ccc(CNC(=O)C(=O)NCCCn2ccnc2)cc1	-4	1	-3	0	-1	-10	x
F[B-](F)(F)c1cncc2ccccc12	x	x	3	-1	0	42*	38*
CC(=O)N1CCN(CC(=O)Nc2c(Cl)ccc(C)c2Cl)CC1	1	1	-6	4	-1	5	x
CCCCn1c(=O)[nH]c2nc3cc(N)ccc3nc2c1=O	22	-168	-54	0	1	+	+
COC(=O)c1cc2c(C)cc3ccc(C)cn3c-2c1C(=O)OC	6	-43	17	2	-1	40*	78*
CCN(CC)C(=O)C1c2ccccc2Oc2ccccc21	54*	-66	13	-1	-1	+	-51
COc1ccc(NC(=O)C2(C)CCN2Cc2ccc(C(C)C)cc2)cc1OC (centres undefined)	x	4	-2	1	0	2	x
Clc1ccc(/C=N/c2c(-c3ccco3)nc3ccccn23)cc1	18	-25	11	-2	0	26*	-4
COc1cccc(/C=C/C(=O)c2ccc3c(c2)OCCO3)c1OC	9	10	2	-1	-1	20*	9
COc1ccc(-c2cc(CNc3nc(NC(C)C)nc4cc(-c5ccccc5)sc34)on2)cc1	x	-32	7	-3	0	-1	x
CC(C)C[C@H]1CNC(=S)N1C[C@H]1CCCN1C[C@H](Cc1ccc(O)cc1)N1C[C@H](CC(C)C)N(CCc2ccccc2)C1=S	x	-1	19	-1	-1	-2	x
CC1(C)CC=C(NNC(=O)c2cccnc2)C(=O)C1	5	-3	7	1	0	21*	-8
Cc1ccc(S(=O)(=O)Nc2cc3c(C(=O)Nc4ccccc4)c(C)oc3c3ccccc23)cc1	2	-11	6	0	0	25*	40*
SMILES	PREPL inh	MT1-MMP act inh	SKN-1 inh	iPSC survival up	Tb MetRS inh	E coli Lon inh	E coli Lon conf
CCC(=O)N1CCC1(C)C(=O)Nc1ccc2scnc2c1 (centres undefined)	x	-2	23	-4	0	-9	x
CCOC(=O)C1Nc2ccccc2C2c3ccccc3CC12 (centres undefined)	10	-12	12	1	0	30*	29*
C[C@H]1COC(=O)[C@@H](Cc2ccc(F)cc2)C/C=C\C[C@H](CC(=O)N(CCO)Cc2ccccc2)C(=O)N1	25	4	0	-3	0	-6	x
COCCCn1c(=NC(=O)c2ccncc2)c(C#N)cc2c(=O)n3cccc(C)c3nc21	0	7	-6	1	0	38*	22*
CCCCc1nc2cc(C(=O)N3CCN(c4cnccn4)CC3)ccc2o1	-5	1	3	-1	1	85*	-1
C=CCn1c(C#N)c(N)sc1=N	9	-6	-10	0	0	-5	x
Cc1ccccc1-n1nc2c(c1NC(=O)C1CCCC1)CS(=O)(=O)C2	9	-8	24	0	0	8	x
Cc1cc(C)c(NC(=O)CN(C)CC(=O)Nc2cccc(S(=O)(=O)N(C)c3ccccc3)c2)c(C)c1	9	5	-14	4	0	-1	x
COc1ccccc1N1CCN(C(=O)c2c(-c3c(F)cccc3Cl)noc2C)CC1	x	0	3	0	0	21*	4
CSCC(C)N1CCC(Oc2cccc(C(=O)NCc3ccccn3)c2)CC1 (centres undefined)	6	-7	7	0	0	17*	-319
O=C(Nc1ccc(OC(F)(F)F)cc1)N1CCc2nc(NCc3cccc(Oc4ccccc4)c3)ncc2C1	x	7	18	-3	0	-16	x
CCCCC1=CC2=C(c3ccco3)C(=O)C(C)(OC(=O)c3ccc(OC)cc3)C(=O)C2=CN1CCc1ccccn1 (centres undefined)	15	-31	14	-2	0	37*	-18
CC(=O)Nc1cc(-c2ccccc2N(C)C)cn2c(-c3ccc(S(C)(=O)=O)cc3)cnc12	x	-102	-3	0	0	+	55*
CC(C)CN(C(=O)CSc1nnc(C2CC2)n1-c1ccccc1)C1CCS(=O)(=O)C1 (centres undefined)	20	0	-4	3	0	56*	55*
